Measured values of several laboratories.
Each line is one published result; the experiments were not run side by side.
Target: Serine/threonine-protein kinase WNK2 (WNK2, Homo sapiens, UniProt Q9Y3S1)

SMILES | test | conditions | endpoint | value
Cc1ccc(Nc2nccc(N(C)c3ccc4c(C)n(C)nc4c3)n2)cc1S(N)(=O)=O | enzyme activity, inhibitor | 10 µM | inhibition | 26%
CC(C)(O)[C@H]1CC[C@H](Nc2ccc3ncc(-c4cccc(C(F)(F)F)c4)n3n2)CC1 | enzyme activity, inhibitor | 1 µM | remaining activity | 86.2%
Nc1ncnc2occ(-c3ccc(NC(=O)Nc4cc(C(F)(F)F)ccc4F)cc3)c12 | cell-free assay, inhibitor | 20 µM | remaining signal | 65%
CNC(=O)c1cc(Oc2ccc(NC(=O)Nc3ccc(Cl)c(C(F)(F)F)c3)cc2)ccn1 | enzyme activity, inhibitor | 10 µM | inhibition | 13%
CNC(=O)Nc1ccc2c(c1)[C@@]1(CC2)OC(=O)N(CC(=O)N(Cc2ccc(F)cc2)[C@@H](C)C(F)(F)F)C1=O | cell-free assay, competition with immobilised ligand | 1 µM | remaining binding | 59%
CN(CCCC(F)(F)F)c1nccc(-c2cnn3ncccc23)n1 | binding | 1 µM | remaining binding | 100%
O=C1Nc2ccc(Cl)cc2C1=Cc1cc(Cl)c(O)c(Cl)c1 | cell-free assay | 0.5 µM | remaining signal | 115%
Nc1cnc(N2CCc3cc(S(=O)(=O)Nc4c(F)cc(Cl)cc4F)cc(N4CCCC4=O)c32)nc1 | cell-free assay, competition with immobilised ligand | 1 µM | remaining binding | 100%
CCN(CC)c1ccc(C2=NNC(=O)CC2C)cc1[N+](=O)[O-] (stereo not shown) | enzyme activity, inhibitor | 10 µM | remaining activity | 104%
O=C(Nc1cnc(Oc2ccc(F)cc2)nc1)N1CCc2ncccc2[C@@H]1c1ccc(F)cc1 | cell-free assay, competition with immobilised ligand | 1 µM | remaining binding | 79%
O=C(Nc1cnn(-c2csc(C(=O)NC3COC3)c2)c1)Nc1c(F)cccc1Cl | enzyme activity, inhibitor | 5 µM | remaining activity | 91.9%
CC(C)(C)c1nc2c(s1)c1nc(N)ncc1c1ccc(NS(=O)(=O)c3c(F)cccc3F)c(F)c12 | enzyme activity, inhibitor, radiometric | 1 µM | remaining activity | 101%
N#CCCc1ccc2c(c1)-c1[nH]c3ccc([N+](=O)[O-])cc3c1CC(=O)N2 | cell-free assay | 0.5 µM | remaining signal | 112%
CN([C@@H]1CCc2c(CC(=O)O)c3ccccc3n2C1)S(=O)(=O)c1ccc(F)cc1 | cell-free assay, competition with immobilised ligand | 1 µM | remaining binding | 92%
COc1cc(Cl)c(C(=O)N[C@@H](CN[C@H]2CC[C@@H](N)CC2)Cc2ccc(C#N)cc2)cc1-c1ccc(CN[C@H](C)c2ccc(C)cc2)o1 | enzyme activity, inhibitor | 1 µM | remaining activity | 101%
O=C(NC[C@@H]1[C@H]2CN(C(=O)OCc3cc(C(F)(F)F)cc(C(F)(F)F)c3)C[C@@H]12)c1ccc2[nH]nnc2c1 | cell-free assay, competition with immobilised ligand | 1 µM | remaining binding | 84%
Cc1cnc(NC2CCOCC2)nc1-n1cnc(C(=O)NC(CN)c2cc(F)cc(Cl)c2)c1 (stereo not shown) | enzyme activity, inhibitor, radiometric | 1 µM | remaining activity | 85%
O=C(O)[C@@H]1[C@@H](Cn2nnc3ccccc3c2=O)CC[C@H]1C(=O)c1ccc(OCCC2CCOCC2)cc1 | cell-free assay, competition with immobilised ligand | 1 µM | remaining binding | 82%
CCN(CC)CCNC(=O)c1c(C)[nH]c(/C=C2\C(=O)Nc3ccc(F)cc32)c1C | enzyme activity, inhibitor | 10 µM | inhibition | 23%
